Experiment [1] has as its target Neuronal acetylcholine receptor; alpha3/beta2 (Rattus norvegicus, UniProt P04757+P12390). The experiment in a line: Inhibition of rat Nicotinic acetylcholine receptor alpha3-beta2 expressed in Xenopus Oocytes. Type of experiment: cell-based. In outline:
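Rat nAChR subunit cRNAs (50 nL, 5–50 ng/µL) injected into Xenopus oocytes, kept at 19 °C in ND96 pH 7.4 with gentamycin; two-electrode voltage clamp at −70 mV, 2–10 days post-injection. Peptide added to static bath, 3–10 min before agonist; sub-1 nM also perfused 10–15 min. IC50 from fitted concentration–response curves with Hill slope.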

Experiment [2] in a line: Inhibition ratio of rat alpha 3 beta 2 nicotinic acetylcholine receptor (nAChR) to that of at alpha 7 nicotinic acetylcholine receptor (nAChR).
For experiment [3], the target named is Neuronal acetylcholine receptor subunit alpha-7 (Rattus norvegicus, UniProt Q05941). The experiment is described as follows: Compound was evaluated for inhibition of rat Nicotinic acetylcholine receptor alpha-7 (nAChR) in Xenopus Oocytes. Type of experiment: cell-based. In outline: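 Rat α7 nAChR cRNA (5–50 ng/µL, 50 nL) injected into Xenopus oocytes kept at 19 °C in ND96 (pH 7.4) plus gentamycin; two-electrode voltage clamp 2–10 days later at −70 mV. Peptide applied once three agonist responses differed <10%, added to static bath and incubated 3–10 min before agonist. IC50 and nH from concentration–response curve fit; 95% confidence intervals.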

“And” between values parts separate entries of the source, which are not always exact repeats. Equal values may be shown once.

Chain of Neuronal acetylcholine receptor; alpha3/beta2 (P04757 whole entry, the tested form may be a part): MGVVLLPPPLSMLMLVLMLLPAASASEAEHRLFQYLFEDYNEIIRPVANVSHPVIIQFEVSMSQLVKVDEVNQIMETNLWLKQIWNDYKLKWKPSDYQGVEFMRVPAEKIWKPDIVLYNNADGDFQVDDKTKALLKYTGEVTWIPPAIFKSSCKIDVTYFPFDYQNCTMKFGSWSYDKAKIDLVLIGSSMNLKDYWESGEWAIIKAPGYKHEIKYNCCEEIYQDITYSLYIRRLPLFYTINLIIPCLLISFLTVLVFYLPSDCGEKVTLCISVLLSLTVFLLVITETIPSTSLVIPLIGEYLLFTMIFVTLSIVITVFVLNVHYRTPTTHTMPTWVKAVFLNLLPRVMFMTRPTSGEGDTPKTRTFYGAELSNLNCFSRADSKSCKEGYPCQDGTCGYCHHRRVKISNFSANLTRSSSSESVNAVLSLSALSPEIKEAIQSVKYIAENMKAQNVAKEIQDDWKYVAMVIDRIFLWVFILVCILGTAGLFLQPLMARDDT
Chain of Neuronal acetylcholine receptor; alpha3/beta2 (P12390 whole entry, the tested form may be a part): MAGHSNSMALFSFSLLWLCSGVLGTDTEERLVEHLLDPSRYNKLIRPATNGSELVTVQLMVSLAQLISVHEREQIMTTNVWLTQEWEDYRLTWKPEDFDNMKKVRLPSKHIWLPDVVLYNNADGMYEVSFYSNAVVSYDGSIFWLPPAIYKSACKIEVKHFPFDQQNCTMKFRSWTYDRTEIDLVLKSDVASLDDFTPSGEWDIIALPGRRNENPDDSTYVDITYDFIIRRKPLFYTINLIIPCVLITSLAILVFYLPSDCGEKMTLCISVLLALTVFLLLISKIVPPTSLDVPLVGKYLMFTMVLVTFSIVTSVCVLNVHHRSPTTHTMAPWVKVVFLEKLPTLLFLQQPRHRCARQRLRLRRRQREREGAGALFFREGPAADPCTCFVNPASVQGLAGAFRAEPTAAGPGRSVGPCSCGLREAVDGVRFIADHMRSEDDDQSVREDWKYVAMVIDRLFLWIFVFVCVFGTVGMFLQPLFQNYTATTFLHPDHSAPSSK
Chain of Neuronal acetylcholine receptor subunit alpha-7 (Q05941 whole entry): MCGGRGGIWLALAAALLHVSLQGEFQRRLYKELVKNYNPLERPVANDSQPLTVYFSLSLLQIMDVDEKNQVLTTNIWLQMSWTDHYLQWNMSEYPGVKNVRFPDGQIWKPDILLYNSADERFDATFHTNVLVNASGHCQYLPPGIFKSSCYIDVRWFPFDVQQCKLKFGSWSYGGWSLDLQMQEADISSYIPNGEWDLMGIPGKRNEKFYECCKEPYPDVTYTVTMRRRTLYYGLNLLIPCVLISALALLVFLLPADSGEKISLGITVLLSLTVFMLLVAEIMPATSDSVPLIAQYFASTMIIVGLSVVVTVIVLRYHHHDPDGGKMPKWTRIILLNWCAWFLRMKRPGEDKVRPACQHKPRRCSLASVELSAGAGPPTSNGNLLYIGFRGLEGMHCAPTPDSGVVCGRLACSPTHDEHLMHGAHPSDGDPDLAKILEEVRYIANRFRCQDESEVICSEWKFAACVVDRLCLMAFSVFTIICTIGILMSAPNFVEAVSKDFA

Consider `C[C@H](NC(=O)[C@H](CS)NC(=O)[C@H](C)NC(=O)[C@H]1CCCN1C(=O)[C@H](CC1=CNCN1)NC(=O)[C@H](CO)NC(=O)[C@H](CS)NC(=O)[C@H](CS)NC(=O)CN)C(=O)N[C@@H](CC(N)=O)C(=O)N[C@@H](CC(N)=O)C(=O)N[C@@H](CCC(N)=O)C(=O)N[C@@H](CC(=O)O)C(=O)N[C@@H](Cc1ccc(O)cc1)C(=O)N[C@@H](CS)C(N)=O`, for which the IC50 in experiment [1] was 0.17 nM. `C[C@H](NC(=O)[C@H](C)NC(=O)[C@H](CS)NC(=O)[C@H](C)NC(=O)[C@H]1CCCN1C(=O)[C@H](Cc1c[nH]cn1)NC(=O)[C@H](CO)NC(=O)[C@H](CS)NC(=O)[C@H](CS)NC(=O)CNC(=O)CNC(=O)CN)C(=O)N[C@@H](CC(N)=O)C(=O)N[C@@H](CC(N)=O)C(=O)N[C@@H](CCC(N)=O)C(=O)N[C@@H](CC(=O)O)C(=O)N[C@@H](Cc1ccc(O)cc1)C(=O)N[C@@H](CS)C(N)=O` showed an IC50 in experiment [1] of 0.2 nM.

Take `CC(C)C[C@H](NC(=O)[C@H](CC(N)=O)NC(=O)[C@H](CO)NC(=O)[C@H](Cc1c[nH]cn1)NC(=O)[C@H](CCC(=O)O)NC(=O)[C@H](CC(C)C)NC(=O)[C@H](Cc1c[nH]cn1)NC(=O)[C@H](CS)NC(=O)[C@@H](NC(=O)[C@@H]1CCCN1C(=O)[C@H](CC(N)=O)NC(=O)[C@H](CO)NC(=O)[C@H](CS)NC(=O)[C@H](CS)NC(=O)CN)C(C)C)C(=O)N[C@@H](CS)C(N)=O`: the Ratio in experiment [2] is 0.0025. On to `CC(C)C[C@H](NC(=O)[C@H](CC(N)=O)NC(=O)[C@H](CO)NC(=O)[C@H](Cc1cnc[nH]1)NC(=O)[C@H](CCC(=O)O)NC(=O)[C@H](CC(C)C)NC(=O)[C@H](Cc1cnc[nH]1)NC(=O)[C@H](CS)NC(=O)[C@@H](NC(=O)[C@@H]1CCCN1C(=O)[C@H](CC(N)=O)NC(=O)[C@H](CO)NC(=O)[C@H](CS)NC(=O)[C@H](CS)NC(=O)CN)C(C)C)C(=O)N[C@@H](CS)C(N)=O`, for which the IC50 in experiment [1] stood at 0.5 nM. Same read-out and setting: the result for `C[C@H](NC(=O)[C@H](C)NC(=O)[C@H](CS)NC(=O)[C@H](C)NC(=O)[C@H]1CCCN1C(=O)[C@H](Cc1cnc[nH]1)NC(=O)[C@H](CO)NC(=O)[C@H](CS)NC(=O)[C@H](CS)NC(=O)CNC(=O)CN)C(=O)N[C@@H](CC(N)=O)C(=O)N[C@@H](CC(N)=O)C(=O)N[C@@H](CCC(N)=O)C(=O)N[C@@H](CC(=O)O)C(=O)N[C@@H](Cc1ccc(OS(=O)(=O)O)cc1)C(=O)N[C@@H](CS)C(N)=O` reads 0.64 nM; that for `CC[C@H](C)[C@H](NC(=O)[C@H](Cc1c[nH]cn1)NC(=O)[C@H](CCC(N)=O)NC(=O)[C@H](CC(N)=O)NC(=O)[C@H](CC(N)=O)NC(=O)CNC(=O)[C@H](C)NC(=O)[C@H](CS)NC(=O)[C@H](C)NC(=O)[C@@H]1CCCN1C(=O)[C@H](Cc1c[nH]cn1)NC(=O)[C@H](CO)NC(=O)[C@H](CS)NC(=O)[C@H](CS)NC(=O)CN)C(=O)N[C@@H](CS)C(N)=O`, 1.1 nM. For `C[C@H](NC(=O)[C@H](C)NC(=O)[C@H](CS)NC(=O)[C@H](C)NC(=O)[C@H]1CCCN1C(=O)[C@H](Cc1c[nH]cn1)NC(=O)[C@H](CO)NC(=O)[C@H](CS)NC(=O)[C@H](CS)NC(=O)CNC(=O)CN)C(=O)N[C@@H](CC(N)=O)C(=O)N[C@@H](CC(N)=O)C(=O)N[C@@H](CCC(N)=O)C(=O)N[C@@H](CC(=O)O)C(=O)N[C@@H](Cc1ccc(O)cc1)C(=O)N[C@@H](CS)C(N)=O`, the IC50 in experiment [3] was 76 nM; in experiment [1], 0.28 nM and 0.3 nM. In addition, the Ratio in experiment [2] stood at 0.004. The compound `C[C@H](NC(=O)[C@H](C)NC(=O)[C@H](CS)NC(=O)[C@H](C)NC(=O)[C@H]1CCCN1C(=O)[C@H](Cc1cnc[nH]1)NC(=O)[C@H](CO)NC(=O)[C@H](CS)NC(=O)[C@@H](N)CS)C(=O)N[C@@H](CC(N)=O)C(=O)N[C@@H](CC(N)=O)C(=O)N[C@@H](CCC(N)=O)C(=O)N[C@@H](CC(=O)O)C(=O)N[C@@H](Cc1ccc(O)cc1)C(=O)N[C@@H](CS)C(N)=O` gave an IC50 in experiment [1] of 5.84 nM. `C[C@H](NC(=O)[C@H](C)NC(=O)[C@H](CS)NC(=O)[C@H](C)NC(=O)[C@H]1CCCN1C(=O)[C@H](Cc1cnc[nH]1)NC(=O)[C@H](CO)NC(=O)[C@H](CS)NC(=O)[C@H](CS)NC(=O)CNC(=O)CN)C(=O)N[C@@H](CC(N)=O)C(=O)N[C@@H](CC(N)=O)C(=O)N[C@@H](CCC(N)=O)C(=O)N[C@@H](CC(=O)O)C(=O)N[C@@H](Cc1ccc(O)cc1)C(=O)N[C@@H](CS)C(=O)O` showed an IC50 in experiment [1] of 0.54 nM.

The values above are taken from ChEMBL document CHEMBL1148487, “Chemical and functional identification and characterization of novel sulfated alpha-conotoxins from the cone snail Conus anemone” (J Med Chem, 2004).
